According to ChEMBL document CHEMBL3632613, “Pharmacokinetic, pharmacodynamic and metabolic characterization of a brain retentive microtubule (MT)-stabilizing triazolopyrimidine” (Bioorg Med Chem Lett, 2015):
Active and inactive are the calls of the source. The calls are words filed in the database; no cut-off is given here.

Experiments:
Plasma [1] = experiment: Drug level in mouse plasma treated with at 5 mg/kg, ip cmpound-4 assessed as compound formation; conditions: in vivo
QBI293 [2] = experiment: Cytotoxic activity against human QBI293 cells assessed as reduction in cel viability incubated for 24 hrs by alamar blue assay; assay type: functional, cell-based
Procedure, shortened: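 QBI293 cells seeded 10,000/well, grown overnight at 37°C, 5% CO2, then exposed in triplicate to a nM–µM range (diluted from 20 mM DMSO stocks; 0.25% DMSO vehicle as 0% toxicity, 100 µM tubercidin as 100%) for 18 h. Alamar Blue was then added at 10% of well volume for another 6 h. Fluorescence read at ex 550/em 590 nm. Percent cytotoxicity was derived from RFUs.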

[3] = Retention time of the compound in mouse liver microsomes by LC-MS/MS method; assay type: ADME
QBI293 [4] = experiment: Stabilization of microtubule in human QBI293 cells assessed as increase in acetylated alpha-tubulin up to 1 uM incubated for 4 hrs; assay type: cell-based
Mus musculus = experiment: In-vivo stabilization of microtubule in normal mouse assessed as increase in acetylated alpha-tubulin at 5 mg/kg, ip administered as two doses after 1 day; assay type: functional, organism-based
[5] = Half life in rat plasma at 5 mg/kg, ip; assay type: ADME, organism-based
Plasma [6] = experiment: Drug metabolism in mouse plasma assessed as formation of (S)-3-(4-(5-chloro-7-((1,1,1-trifluoropropan-2-yl)amino)-[1,2,4]triazolo[1,5-a]pyrimidin-6-yl)-3,5-difluorophenoxy)propanoic acid at 5 mg/kg, ip; conditions: in vivo
Brain [7] = experiment: Drug level in rat brain at 5 mg/kg, ip administered as two repeated doses separated by 4 hrs interval; assay type: ADME, organism-based; conditions: in vivo
Brain [8] = experiment: Drug level in rat brain at 5 mg/kg, ip administered as single dose after 4 hrs; assay type: ADME, organism-based; conditions: in vivo
Plasma [9] = experiment: Drug metabolism in mouse plasma assessed as formation of (S)-4-(5-chloro-7-((1,1,1-trifluoropropan-2-yl)amino)-[1,2,4]triazolo[1,5-a]pyrimidin-6-yl)-3,5-difluorophenol at 5 mg/kg, ip; conditions: in vivo
[10] = Half life in rat brain at 5 mg/kg, ip; assay type: ADME, organism-based

| SMILES | Drug metabolism (Plasma [1]) | Activity (QBI293 [2]) | Retention_time [3] [min] | inhibition (QBI293 [4]) | Activity (Mus musculus) | half-life [5] [h] | Drug metabolism (Plasma [6]) | Drug uptake (Brain [7]) | Drug uptake (Brain [8]) | Drug metabolism (Plasma [9]) | half-life [10] [h] |
| --- | --- | --- | --- | --- | --- | --- | --- | --- | --- | --- | --- |
| C[C@H](Nc1c(-c2c(F)cc(OCCC(=O)O)cc2F)c(Cl)nc2ncnn12)C(F)(F)F | metabolite_detected | inactive | 6.9 | inactive |  |  |  |  |  |  |  |
| C[C@H](Nc1c(-c2c(F)cc(O)cc2F)c(Cl)nc2ncnn12)C(F)(F)F | metabolite_detected | inactive | 6.73 | inactive |  |  |  |  |  |  |  |
| C[C@H](Nc1c(-c2c(F)cc(OCCCO)cc2F)c(Cl)nc2ncnn12)C(F)(F)F |  | Active | 6.91 | Active | Active | 2.5 | metabolite_detected | Active | Active | metabolite_detected | 7 |
